{"data": "Measurements pooled from the literature", "PADI4": "Protein-arginine deiminase type-4 (PADI4, Homo sapiens, UniProt Q9UM07)", "HDAC9": "Histone deacetylase 9 (HDAC9, Homo sapiens, UniProt Q9UKV0)", "ALDH1A3": "Retinaldehyde dehydrogenase 3 (ALDH1A3, Homo sapiens, UniProt P47895)", "CA9": "Carbonic anhydrase 9 (CA9, Homo sapiens, UniProt Q16790)", "Pancreatic alpha-amylase": "Pancreatic alpha-amylase (Homo sapiens, UniProt P04746)", "MAOB": "Amine oxidase [flavin-containing] B (MAOB, Homo sapiens, UniProt P27338)", "CHRM4": "Muscarinic acetylcholine receptor M4 (CHRM4, Homo sapiens, UniProt P08173)", "note": "Each line is one published result; the experiments were not run side by side."}
{"Structure (SMILES)": "N=C(CCl)NCCC[C@H](NC(=O)c1cccc(-c2ccc(B(O)O)cc2)c1)C(=O)NCc1ccccc1", "target": "PADI4", "effect on": "enzyme activity", "mode": "inhibitor", "technique": "fluorescence", "setting": "with preincubation", "IC50 [µM]": 0.708}
{"Structure (SMILES)": "CN1CCC(CNc2ccc3ncc(-c4cccc(OC(F)(F)F)c4)n3n2)CC1", "target": "Beta-1 adrenergic receptor (ADRB1, Homo sapiens, UniProt P08588)", "effect on": "cAMP", "mode": "antagonist", "IC50 [µM]": 6.75}
{"Structure (SMILES)": "COc1ccc(N(Cc2csc(-c3ccc(C)cc3)n2)C(=O)CCCCCC(=O)NO)cc1", "target": "HDAC9", "effect on": "enzyme activity", "mode": "inhibitor", "IC50 [µM]": "> 10"}
{"Structure (SMILES)": "Cc1cc(O)c(-c2ccc([C@@H](C)CN(C)C)cc2)c2c1[nH]c(=O)c1sccc12", "target": "Cyclin-dependent kinase 18, with cyclin Y (CDK18, Homo sapiens, UniProt Q07002)", "effect on": "enzyme activity", "mode": "inhibitor", "IC50 [µM]": "> 1"}
{"Structure (SMILES)": "N=C(CCl)NCCC[C@H](NC(=O)c1ccc2cc(Br)ccc2n1)C(=O)NCc1ccccc1", "target": "PADI4", "effect on": "enzyme activity", "mode": "inhibitor", "technique": "fluorescence", "setting": "with preincubation", "IC50 [µM]": 1.49}
{"Structure (SMILES)": "Cc1ccc(-c2cccc(C=O)c2)c(C)c1", "target": "ALDH1A3", "effect on": "enzyme activity", "mode": "inhibitor", "IC50 [µM]": 14.9}
{"Structure (SMILES)": "NS(=O)(=O)c1cccc(Nc2nc(-c3cc4cc(Br)ccc4oc3=O)cs2)c1", "target": "CA9", "effect on": "enzyme activity", "mode": "inhibitor", "IC50 [µM]": 1.91}
{"Structure (SMILES)": "COc1cc(/C=N/NC(=S)NN=Cc2sccc2C)ccc1Oc1ccnc2cc(Cl)ccc12", "target": "Pancreatic alpha-amylase", "effect on": "enzyme activity", "mode": "inhibitor", "technique": "absorbance", "IC50 [µM]": 53.6}
{"Structure (SMILES)": "NC/C(=C\\F)COc1cccc(Cn2c(=S)[nH]c(=O)c3[nH]cnc32)c1", "target": "MAOB", "effect on": "enzyme activity", "mode": "inhibitor", "IC50 [µM]": 13}
{"Structure (SMILES)": "COc1cc(/C=N/NC(=S)NN=Cc2scnc2C)ccc1Oc1ccnc2cc(Cl)ccc12", "target": "Pancreatic alpha-amylase", "effect on": "enzyme activity", "mode": "inhibitor", "technique": "absorbance", "IC50 [µM]": 57.1}
{"Structure (SMILES)": "O=C(NO)c1ccc(Cn2cnc3c(Nc4ccc(Cl)cc4)ncnc32)cc1", "target": "HDAC9", "effect on": "enzyme activity", "mode": "inhibitor", "IC50 [µM]": 0.385}
{"Structure (SMILES)": "Cc1ccc(-c2ccc(C=O)cc2)c(C)c1", "target": "ALDH1A3", "effect on": "enzyme activity", "mode": "inhibitor", "IC50 [µM]": 0.11}
{"Structure (SMILES)": "COc1cc(/C=N/NC(=S)N/N=C/c2ccc(Cl)cc2)ccc1Oc1ccnc2cc(Cl)ccc12", "target": "Pancreatic alpha-amylase", "effect on": "enzyme activity", "mode": "inhibitor", "technique": "absorbance", "IC50 [µM]": 44.1}
{"Structure (SMILES)": "O=C(Nc1ccc(F)c(Br)c1)c1ccc2c(c1)C(=O)NC2=O", "target": "MAOB", "effect on": "enzyme activity", "mode": "inhibitor", "IC50 [µM]": 0.011}
{"Structure (SMILES)": "COc1nc2ccc(Br)cc2cc1[C@@H](c1ccccc1)[C@@](O)(CCN(C)C)c1cccc2ccccc12", "target": "ALDH1A3", "effect on": "enzyme activity", "mode": "inhibitor", "IC50 [µM]": "< 10"}
{"Structure (SMILES)": "O=C(N[C@@H](CSCc1ccc([N+](=O)[O-])cc1)C(=O)NO)c1ccccc1", "target": "Lactoylglutathione lyase (GLO1, Homo sapiens, UniProt Q04760)", "effect on": "enzyme activity", "mode": "inhibitor", "IC50 [µM]": 0.952}
{"Structure (SMILES)": "COc1cc(/C=N/NC(=S)N/N=C/c2ccccc2)ccc1Oc1ccnc2cc(Cl)ccc12", "target": "Pancreatic alpha-amylase", "effect on": "enzyme activity", "mode": "inhibitor", "technique": "absorbance", "IC50 [µM]": 46.4}
{"Structure (SMILES)": "N=C(CCl)NCCC[C@H](NC(=O)c1ccc2cc(Br)ccc2c1)C(=O)NCc1ccccc1", "target": "PADI4", "effect on": "enzyme activity", "mode": "inhibitor", "technique": "fluorescence", "setting": "with preincubation", "IC50 [µM]": 0.393}
{"Structure (SMILES)": "Nc1nc2c(s1)C(c1ccccc1Cl)CC(=O)N2 (stereo not drawn)", "target": "ALDH1A3", "effect on": "enzyme activity", "mode": "inhibitor", "IC50 [µM]": "< 10"}
{"Structure (SMILES)": "CS(=O)(=O)Nc1ccc(Nc2nc(-c3cc4ccccc4oc3=O)cs2)cc1Oc1ccccc1", "target": "CA9", "effect on": "enzyme activity", "mode": "inhibitor", "IC50 [µM]": 1.69}
{"Structure (SMILES)": "COc1cc(/C=N/NC(=S)N/N=C/c2ccc(Br)s2)ccc1Oc1ccnc2cc(Cl)ccc12", "target": "Pancreatic alpha-amylase", "effect on": "enzyme activity", "mode": "inhibitor", "technique": "absorbance", "IC50 [µM]": 39.1}
{"Structure (SMILES)": "C[C@@]12C[C@@]3(O)O[C@@H](O1)[C@]1(COC(=O)c4ccccc4)[C@H]3C[C@@]12O[C@@H]1O[C@H](COC(=O)c2cc(O)c(O)c(O)c2)[C@@H](O)[C@H](O)[C@H]1O", "target": "Catechol O-methyltransferase (Comt, Rattus norvegicus, UniProt P22734)", "effect on": "enzyme activity", "mode": "inhibitor", "IC50 [µM]": 16.2}
{"Structure (SMILES)": "N=C(CCl)NCCC[C@H](NC(=O)c1cccc(NC(=O)c2cc3c(s2)CCC3)c1)C(=O)NCc1ccccc1", "target": "PADI4", "effect on": "enzyme activity", "mode": "inhibitor", "technique": "fluorescence", "setting": "with preincubation", "IC50 [µM]": 0.454}
{"Structure (SMILES)": "O=C(Nc1ccc(Cl)c(Br)c1)c1ccc2c(c1)C(=O)NC2=O", "target": "MAOB", "effect on": "enzyme activity", "mode": "inhibitor", "IC50 [µM]": 0.012}
{"Structure (SMILES)": "O=C(CCNC(=O)CNC(=O)CC(c1ccccc1)(c1ccccc1)c1ccccc1)NC[C@@H]1CCCN(Cc2ccc(F)nc2)C1", "target": "CHRM4", "effect on": "ligand displacement", "technique": "radioligand", "setting": "cell membranes", "IC50 [µM]": "> 30"}
{"Structure (SMILES)": "COc1ccc(N(Cc2nc(-c3ccc(F)cc3)cs2)C(=O)CCCCCC(=O)NO)cc1", "target": "HDAC9", "effect on": "enzyme activity", "mode": "inhibitor", "IC50 [µM]": "> 10"}
{"Structure (SMILES)": "N=C(CCl)NCCC[C@H](NC(=O)c1cccc(-c2ccc(B(O)O)cc2)c1)c1nc2ccccc2[nH]1", "target": "PADI4", "effect on": "enzyme activity", "mode": "inhibitor", "technique": "fluorescence", "setting": "with preincubation", "IC50 [µM]": 0.588}
{"Structure (SMILES)": "O=C(Nc1ccc(F)c(Cl)c1)c1ccc2c(c1)C(=O)NC2=O", "target": "MAOB", "effect on": "enzyme activity", "mode": "inhibitor", "IC50 [µM]": 0.015}
{"Structure (SMILES)": "CCCC[C@@H](NC(=O)[C@@H](Cc1cn(C(=O)OC)c2ccccc12)NC(=O)[C@H](CC(C)(C)C)NC(=O)N1[C@H](C)CCC[C@@H]1C)C(=O)O", "target": "Endothelin receptor type B (EDNRB, Homo sapiens, UniProt P24530)", "effect on": "ligand displacement", "technique": "radioligand", "setting": "cell membranes", "IC50 [µM]": 0.00329}
{"Structure (SMILES)": "N=C(CCl)NCCC[C@H](NC(=O)c1ccc(B(O)O)cc1)c1nc2ccccc2[nH]1", "target": "PADI4", "effect on": "enzyme activity", "mode": "inhibitor", "technique": "fluorescence", "setting": "with preincubation", "IC50 [µM]": 2.2}
{"Structure (SMILES)": "O=C(Nc1cc(Cl)cc(Cl)c1)c1ccc2c(c1)C(=O)NC2=O", "target": "MAOB", "effect on": "enzyme activity", "mode": "inhibitor", "IC50 [µM]": 0.055}
{"Structure (SMILES)": "N=C(CCl)NCCC[C@H](NC(=O)c1cccc(-c2ccc(O)cc2)c1)C(=O)NCc1ccccc1", "target": "PADI4", "effect on": "enzyme activity", "mode": "inhibitor", "technique": "fluorescence", "setting": "with preincubation", "IC50 [µM]": 0.524}
{"Structure (SMILES)": "O=C(O)c1ccc(Nc2nc(-c3cc4cc(Br)ccc4oc3=O)cs2)cc1", "target": "CA9", "effect on": "enzyme activity", "mode": "inhibitor", "IC50 [µM]": 4.38}
{"Structure (SMILES)": "COc1cc(/C=N/NC(=S)NN=Cc2ccc(CO)o2)ccc1Oc1ccnc2cc(Cl)ccc12", "target": "Pancreatic alpha-amylase", "effect on": "enzyme activity", "mode": "inhibitor", "technique": "absorbance", "IC50 [µM]": 46.4}
{"Structure (SMILES)": "COc1ccc2cc(C(=O)N[C@@H](CCCNC(=N)CCl)C(=O)NCc3ccccc3)[nH]c2c1", "target": "PADI4", "effect on": "enzyme activity", "mode": "inhibitor", "technique": "fluorescence", "setting": "with preincubation", "IC50 [µM]": 0.362}
{"Structure (SMILES)": "COc1cc(/C=N/NC(=S)N/N=C/c2ccc(C=O)cc2)ccc1Oc1ccnc2cc(Cl)ccc12", "target": "Pancreatic alpha-amylase", "effect on": "enzyme activity", "mode": "inhibitor", "technique": "absorbance", "IC50 [µM]": 58.7}
{"Structure (SMILES)": "O=C(Nc1cccc(Cl)c1)c1ccc2c(c1)C(=O)NC2=O", "target": "MAOB", "effect on": "enzyme activity", "mode": "inhibitor", "IC50 [µM]": 0.29}
{"Structure (SMILES)": "O=C(CCNC(=O)CNC(=O)CC(c1ccccc1)(c1ccccc1)c1ccccc1)NCC1CCN(Cc2ccc(F)cc2)CC1", "target": "CHRM4", "effect on": "ligand displacement", "technique": "radioligand", "setting": "cell membranes", "IC50 [µM]": 11.6}
{"Structure (SMILES)": "COc1cc(/C=N/NC(=S)N/N=C/c2ccc(Br)cc2)ccc1Oc1ccnc2cc(Cl)ccc12", "target": "Pancreatic alpha-amylase", "effect on": "enzyme activity", "mode": "inhibitor", "technique": "absorbance", "IC50 [µM]": 50.5}
